The source of these data is ChEMBL document CHEMBL3813661, “Humudifucol and Bioactive Prenylated Polyphenols from Hops (Humulus lupulus cv. "Cascade")” (J Nat Prod, 2016).

Test [1] concerns the target T1, Polyunsaturated fatty acid 5-lipoxygenase (Homo sapiens) (UniProt P09917).
T1 sequence (whole entry): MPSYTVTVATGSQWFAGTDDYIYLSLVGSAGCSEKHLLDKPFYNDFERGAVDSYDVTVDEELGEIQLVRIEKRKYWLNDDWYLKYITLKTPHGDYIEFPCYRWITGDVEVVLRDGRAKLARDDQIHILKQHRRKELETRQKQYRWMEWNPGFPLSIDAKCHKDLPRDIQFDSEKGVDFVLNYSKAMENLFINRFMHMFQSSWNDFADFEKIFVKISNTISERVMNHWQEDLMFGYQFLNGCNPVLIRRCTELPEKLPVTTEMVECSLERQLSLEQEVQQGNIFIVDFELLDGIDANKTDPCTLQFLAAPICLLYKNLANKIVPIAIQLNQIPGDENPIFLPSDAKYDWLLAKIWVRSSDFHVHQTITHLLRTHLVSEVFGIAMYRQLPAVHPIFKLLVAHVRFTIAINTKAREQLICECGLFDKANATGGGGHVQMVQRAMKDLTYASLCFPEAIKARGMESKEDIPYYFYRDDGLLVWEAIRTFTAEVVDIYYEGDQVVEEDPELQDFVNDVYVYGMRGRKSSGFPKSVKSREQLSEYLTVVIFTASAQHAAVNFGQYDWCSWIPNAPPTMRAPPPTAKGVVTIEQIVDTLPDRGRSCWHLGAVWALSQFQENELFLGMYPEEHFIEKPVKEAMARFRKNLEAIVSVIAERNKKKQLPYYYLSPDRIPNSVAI
The test can be described thus: Inhibition of 5-LO in human polymorphonuclear leukocytes assessed as residual activity at 10 uM preincubated for 10 mins followed by addition of arachidonic acid as substrate measured after 10 mins by HPLC method relative to control. The class given is cell-based.

The target of test [2] is T2, Polyunsaturated fatty acid 5-lipoxygenase (Homo sapiens, UniProt P09917).
T2 sequence (P09917 whole entry): T1 sequence (whole entry)
Briefly: Inhibition of 5-LO in human polymorphonuclear leukocytes preincubated for 10 mins followed by addition of arachidonic acid as substrate measured after 10 mins by HPLC method. It counts as cell-based.

Test [3] has as its target T2, Polyunsaturated fatty acid 5-lipoxygenase. The test can be described thus: Inhibition of recombinant human 5-LO expressed in Escherichia coli MV1190 cells preincubated for 10 mins followed by addition of arachidonic acid as substrate measured after 10 mins by RP-HPLC method. In a few lines: (§1)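 Recombinant human 5-LO expressed at 27 °C in E. coli MV1190 and partially purified from the 40000g supernatant on ATP-agarose. Enzyme taken up in PBS with 1 mM EDTA plus 1 mM ATP and preincubated with compound on ice 10 min. After 30 s at 37 °C, 2 mM CaCl2 and 20 μM AA added for 10 min. Stopped with methanol, products measured by RP-HPLC. Mean ± SEM, 3–4 experiments.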

Test [4] concerns the target T3, Prostaglandin E synthase (Homo sapiens) (UniProt O14684).
T3 sequence (whole entry): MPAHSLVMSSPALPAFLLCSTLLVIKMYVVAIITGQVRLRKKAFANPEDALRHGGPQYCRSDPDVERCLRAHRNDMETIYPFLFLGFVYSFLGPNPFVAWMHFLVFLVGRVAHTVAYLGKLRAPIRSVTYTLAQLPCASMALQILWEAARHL
The test can be described thus: Inhibition of mPGES-1 in microsomes of IL1-beta induced human A549 cells assessed as PGE2 formation by measuring enzyme residual activity at 10 uM preincubated for 15 mins followed by addition of PGH2 as substrate measured after 1 min by RP-HPLC method relative to control. The method, boiled down:
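Microsomes from A549 cells stimulated with IL-1β (1 ng/mL) for 48 h, diluted in 0.1 M potassium phosphate pH 7.4 with 2.5 mM glutathione. Compound or vehicle added for 15 min at 4 °C, then 20 μM PGH2 for 1 min at 4 °C. Stopped with FeCl2/citric acid containing 11β-PGE2. PGE2 measured by solid-phase extraction and RP-HPLC. Residual activity as % of control, mean ± SEM, 3–4 experiments.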

Test [5] deals with T1, Polyunsaturated fatty acid 5-lipoxygenase (Homo sapiens). The test can be described thus: Inhibition of recombinant human 5-LO expressed in Escherichia coli MV1190 cells assessed as residual activity preincubated for 10 mins followed by addition of arachidonic acid as substrate measured after 10 mins by RP-HPLC method relative to control. In a few lines: as §1

In the case of `CC(C)=CCC1(O)C(=O)C(CC=C(C)C)(CC=C(C)C)C(=O)C(C(=O)C(C)C)=C1O` (stereo not drawn), the Activity in test [1] worked out at 57.5%; in test [4], 32.8%. The results for the IC50 in test [2] (read-out: IC50) and in test [3] (read-out: IC50) were above 10 µM and 5.9 µM, respectively.

Regarding `COc1cc2c(c(O)c1C(=O)/C=C/c1ccc(O)cc1)C=CC(C)(C)O2` [XANTHOHUMOL C], the results for the Activity in test [1], in test [5] and in test [4] were 56.8%, 58% and 35.3%, respectively. Besides, the IC50 in test [2] (read-out: IC50) and in test [3] (read-out: IC50) was above 10 µM in each case.

For the molecule `CC(C)=CCc1c(O)cc(O)c(-c2c(O)cc(O)c(CC=C(C)C)c2O)c1O`, the IC50 result in test [2] and in test [3] was “Not Active” each time. Besides, in test [4], the Activity was found to be 40.2%.

As to `CC(C)=CCc1c(O)cc(O)c2c1O[C@H](c1ccc(O)cc1)CC2=O`, the results for the Activity in test [1], in test [5] and in test [4] were 87.5%, 66.7% and 56.5%, respectively. Moreover, the IC50 in test [2] (read-out: IC50) and in test [3] (read-out: IC50) was above 10 µM each time.

For `COc1cc(O)c(CC=C(C)C)c(O)c1C(=O)/C=C/c1ccc(O)cc1` [XANTHOHUMOL], the IC50 in test [2] (read-out: IC50) is 2.9 µM; in test [3] (read-out: IC50), 2.1 µM. Also, in test [4], the Activity stood at 32.3%.

For `CC(C)=CCC1=C(O)[C@](O)(CC=C(C)C)C(=O)C(C(=O)CC(C)C)=C1O`, the Activity came to 63.1% in test [1] and 49.7% in test [4]. For the same molecule, the IC50 in test [2] (read-out: IC50) is above 10 µM; in test [3] (read-out: IC50), 9.3 µM.

As to `CC(C)=CCC1=C2O[C@@H](C(C)(C)O)C[C@@]2(O)C(=O)C(C(=O)CC(C)C)=C1O`, the IC50 result is “Not Active” in test [2] and above 10 µM in test [3] (read-out: IC50). Also, the Activity was found to be 90.8% in test [5] and 52.7% in test [4].
